Compounds with a hit are over-represented: about 2% of the library has one in this group of screens.
SENP1 inh: inhibitors of human SENP1 SUMO protease catalytic domain; Q9P0U3; recombinant SENP1 catalytic domain, CyPet-SUMO1-YPet FRET cleavage; inhibition, % at 10 µM; hit rate 0.21% among 360,000;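 active means inhibition at least 30% at 10 µM, raw YFP signal under a set limit, fluorescence ratio 0.5 to 1.5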;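 further: 0% = enzyme with DMSO and 100% = no enzyme wells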
Target sequence (Q9P0U3 419-644 limits assumed): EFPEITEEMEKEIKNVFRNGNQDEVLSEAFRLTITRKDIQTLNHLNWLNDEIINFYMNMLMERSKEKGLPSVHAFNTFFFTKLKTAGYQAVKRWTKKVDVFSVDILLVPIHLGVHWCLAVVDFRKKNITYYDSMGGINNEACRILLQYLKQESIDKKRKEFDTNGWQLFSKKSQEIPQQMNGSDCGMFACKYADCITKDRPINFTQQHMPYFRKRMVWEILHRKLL
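Test system: recombinant human SENP1 catalytic domain, His6-tagged / Medium: pH 8 Tris buffer with EDTA, NaCl, BME, BSA, NP40, catalase / Also added: SUMO1 FRET substrate flanked by Cypet and Ypet, 25 nM / Times: 50 min reaction at room temperature / Signal: FRET, CFP and YFP emission / Control set: no-enzyme low control and enzyme-plus-DMSO high control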
HNF4A DNA FP: change in binding of human HNF4 alpha to DNA; hit rate 0.3% among 360,000; P41235; AID 1224865; HNF4a-FITC DNA binding, fluorescence polarization, 1 h; activity change, % at 10 µM; in the data active means activity change above about 30%, passing the limit was not always enough
TPT1 inhibitor: blocks Candida albicans tRNA 2'-phosphotransferase. inhibition, % at 5 µM. recombinant caTPT1, FP RNA substrate dephosphorylation. hit rate 0.81% among 300,000;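 active means inhibition above the mean of all tested compounds plus 3 SD, set per screening campaign, cut at about 24% in these data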;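 further: plate controls were DMSO alone for no effect and ferristatin control at 100 nM for full effect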
Rpn11 inh: Rpn11 (human) deubiquitinase inhibition | O00487 | human 26S proteasome, Ub4-pepOG fluorescence polarization; 20S core pre-blocked with epoxomicin | inhibition, % at 20 µM | hit rate 0.59% among 360,000;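 active means inhibition at 20 µM, scaled to each plate's controls, above about 33%, limit read from the data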
Target sequence (O00487 whole entry, looked up): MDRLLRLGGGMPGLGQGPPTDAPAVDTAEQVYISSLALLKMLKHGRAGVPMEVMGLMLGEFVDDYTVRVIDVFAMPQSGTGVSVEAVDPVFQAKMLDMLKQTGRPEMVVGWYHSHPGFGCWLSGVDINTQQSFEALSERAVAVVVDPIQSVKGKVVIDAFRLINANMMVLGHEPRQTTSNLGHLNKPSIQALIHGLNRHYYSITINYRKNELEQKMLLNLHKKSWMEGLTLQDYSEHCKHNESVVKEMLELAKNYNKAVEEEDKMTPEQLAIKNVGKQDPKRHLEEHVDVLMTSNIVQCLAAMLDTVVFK
CSN deneddyl inh: CSN deneddylation inhibition | Q92905 | Purified CSN, SCF-Nedd8-OG deneddylation, fluorescence polarization | inhibition, % at 12.5 µM | hit rate 0.38% among 360,000;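 active means pattern-corrected inhibition above about 35%, with an unprinted fluorescence ratio check between 0.5 and 1.5, limit read from the data, passing the limit was not always enough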;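 further: 0% = enzyme with substrate and 100% = substrate without enzyme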
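Schedule: reaction 90 min, room temperature / Assay system: HEK293T-derived human Csn5 enzyme / Input: Csn5 at 0.24 nM final / Measure: inhibition of Csn5 cleavage, % / Control set: substrate-only high control, full reaction low control / Technique: fluorescence polarization of the substrate / Buffer or medium: Tris/NaCl/DTT buffer, pH 7.5 / Reagent: SCFSkp2-Nedd8OG substrate at 10 nM final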
ATG4B inh: blocks human ATG4B protease cleavage of LC3 substrate. hit rate 0.51% among 340,000. inhibition, % at 8.33 µM. ATG4B cleavage of LC3-PLA2, NBD-HPC fluorescence, 1 h. Q9Y4P1. AID 504462; in the data active means inhibition above about 40%
TPT1 inh confirm: confirmation of Candida albicans TPT1 inhibitors | shares compounds with TPT1 inhibitor | recombinant caTPT1, fluorescence polarization, RNase T1 coupled | inhibition, % at 5 µM | hit rate 74% among 2,400;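 active means inhibition above the primary screen limit, the mean inhibition of all tested compounds plus 3 SD, cut at about 25% in these data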
RNase T1 inh: RNase T1 inhibition in TPT1 counter-screen. shares compounds with TPT1 inhibitor. RNase T1 cleavage, fluorescence polarization, 1536-well. inhibition, % at 5 µM. hit rate 83% among 2,400;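 active means inhibition above the solvent-only control well mean plus 3 SD, limit set per screening run, cut at about 23% in these data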;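 further: plate controls were DMSO wells with enzyme for no effect and wells without RNase T1 for full effect; inhibitors block cleavage so intact labeled substrate keeps polarization high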
Active calls of the source: *; . = no result shown.

SMILES	SENP1 inh	HNF4A DNA FP	TPT1 inhibitor	Rpn11 inh	CSN deneddyl inh	ATG4B inh	TPT1 inh confirm	RNase T1 inh
COc1cc(/C=C/C(=O)CC(=O)/C=C/c2ccc(O)c(OC)c2)ccc1O	-29	112	139*	.	111	49*	147*	135*
Cn1nc(C#N)c(=O)[nH]c1=O	1	-1	.	-5	-5	-2	.	.
Cc1ccc(CSCC2Nc3ccc(C(=O)N4CCN(c5cccc(C)c5)C(C)C4)cc3NC2=O)cc1 (stereo not given)	.	.	110*	.	.	.	21	33*
COc1ccc(C(=O)COC(=O)c2ccccc2O)c(OC)c1	-5	-8	.	2	6	10	.	.
Cc1ccc2c(c1)N/C(=C(\C=C(/Cl)[N+](=O)[O-])[N+](=O)[O-])N2	.	.	25*	.	.	.	23	33*
CCN(CC)S(=O)(=O)c1cccc(NC(=O)COC(=O)CCc2nc3ccccc3s2)c1	-3	-3	128*	4	-1	-11	6	13
CCOC(=O)C(=O)N(C)c1c(CC)nc2c(OCc3ccccc3C)cccn12	0	0	.	-3	1	.	.	.
CC(=O)c1ccc2c(c1)CC1(C2)Cc2cc3c(cc2C1)C(=O)CC3 (stereo not given)	1	-1	.	1	-4	-2	.	.
CCCC(=O)C1=C(O)C(C(=O)OC)C(C)(C)CC1=Nc1ccc(N)cc1 (stereo not given)	-1	-1	0	3	-6	-8	.	.
CN(CC(=O)Nc1ccccc1Br)C(=O)c1cccnc1Nc1cccc(C(F)(F)F)c1	1	-2	-1	8	-1	16	.	.
C#CCOCCOCCOCCNc1nc(N2CCN(C(=O)[C@H](CCCN=C(N)N)n3cc(C(N)[C@@H](C)CC)nn3)CC2)nc(N2CCN(C(=O)[C@H](CCC(=O)O)n3cc([C@@H](N)CO)nn3)CC2)n1 (stereo not given in full)	1	3	.	4	5	1	.	.
CC(=O)Nc1ccc(S(=O)(=O)N(C)CC(=O)OCC(=O)Nc2cc(C)on2)cc1	1	-1	.	1	0	-42	.	.
CN(C)c1ccc(/C=N/N(CCC#N)C2=NS(=O)(=O)c3ccccc32)cc1	14	10	27*	.	28	-8	8	17
O=c1[nH]c(=S)[nH]c2c1C(c1ccc(F)cc1)OC(CCOCc1ccccc1)C2 (stereo not given)	-1	2	.	6	1	.	.	.
COc1ccc(NC(=O)/C(C#N)=C/c2ccc(Br)o2)cc1	3	5	3	-16	11	-6	.	.
O=C(/C=C/c1ccc2ccccc2n1)c1cc(Br)ccc1O	-37	29	43*	.	17	2	16	23*
CSc1ccc(C2NC(=O)c3c(sc4c3CCN(C)C4)N2)cc1 (stereo not given)	-30	54	105*	.	46*	-2	97*	101*
Cc1ccc2c(c1)C1(C(=O)N2C)N2CC3(C)CN1CC(C)(C2)C3=O (stereo not given)	3	4	64*	-6	0	2	-1	0
O=c1[nH]c2ccccc2nc1/C=C(\O)C1CC1	-154	2	27*	-2	-3	0	4	8
CCOc1ccc(C(=O)N[C@H](C(=O)NNC(=O)c2cccs2)C(C)C)cc1	2	-2	.	-8	1	-16	.	.
Cc1cccc(NC(=O)COC(=O)c2cccc3c2C(=O)c2ccccc2C3=O)c1C	-3	2	-2	-2	5	32	.	.
C[C@@H]1CN([C@H](C)CO)C(=O)CCCn2nncc2CO[C@@H]1CN(C)S(=O)(=O)c1ccccc1	-1	-1	.	-6	-2	.	.	.
CNC(=O)c1[nH]cnc1C(=O)Nc1ccccc1	0	3	.	6	-2	-10	.	.
CC#CCOCC1CNC(=O)O1 (stereo not given)	-2	1	.	-3	2	.	.	.
CN(C)c1ccc2c(c1)OC(N)=C(C#N)C2c1cccc(F)c1 (stereo not given)	-25	67	78*	.	52	11	62*	70*
SMILES	SENP1 inh	HNF4A DNA FP	TPT1 inhibitor	Rpn11 inh	CSN deneddyl inh	ATG4B inh	TPT1 inh confirm	RNase T1 inh
N#CC1=C(N)OC2=C(CC/C2=C\c2ccccc2Cl)C1c1ccccc1Cl (stereo not given)	-24	81	67*	.	70	23	81*	89*
O=c1[nH]c2ccccc2nc1/C=C/c1ccc(F)cc1	-25	44*	57*	.	18	-6	74*	83*
CC(=O)NCCC(=O)Nc1sc2c(c1-c1nc3ccccc3[nH]1)CCCC2	1	4	1	11	2	-13	.	.
CC1CCc2cccc3c2N1c1cc(C#N)c(C#N)cc1O3 (stereo not given)	-26	2	26*	-12	8	-4	22	31*
O=C(O)Cc1sc(Nc2ccccc2)nc1-c1ccc(Cl)cc1	-25	1	-3	8	-5	7	.	.
CCOC(=O)N1CCN(/C=C(\C#N)c2nc3ccccc3s2)CC1	-61	29	75*	.	6	-1	44*	54*
CCOc1ccc2nc(SCC(=O)N3CCCc4ccccc43)sc2c1	2	3	-1	8	-2	-2	.	.
COCCCN1C(=O)C(CC(=O)NC2CCCCC2)CC(C(=O)N2CCOCC2)=C1C (stereo not given)	-3	6	.	-1	0	.	.	.
COc1ccc(N(CC(=O)Nc2cccc(C)c2)S(=O)(=O)c2ccc(C)cc2)cc1OC	0	1	3	1	0	-4	.	.
COc1cccc(CN2CCC(n3nccc3NC(=O)CCCc3ccccc3)CC2)c1	-2	0	0	5	5	-3	.	.
N#C/C(=C/c1ccc(N2CCCCCC2)o1)c1ccc(F)cc1	-9	84	158*	.	5	-4	182*	168*
O=C(O)c1cc(Cl)ccc1-c1ccc(/C=C/c2cc(C(F)(F)F)[nH]c(=O)n2)o1	-24	76	62*	.	-90	0	85*	91*
CCN(CC)c1ccc(/C=C2\C(=N)N3N=C(CC(=O)N4CCOCC4)SC3=NC2=O)cc1	-21	205	137*	.	122	4	174*	164*
COc1ccc(/C=c2\s/c(=C/C(=O)c3ccc(C)cc3)[nH]c2=O)c(OC)c1	-29	36	67*	.	-37	-1	28*	37*
CC(C)Cc1ccc(CN2CCCC(NC(=O)c3ccoc3)C2)cc1 (stereo not given)	1	4	-2	1	-5	18	.	.
Cc1cccc(N2CCN(C(=O)c3ccc4c(c3)NC(=O)C(CSCc3ccc(F)cc3)N4)CC2C)c1 (stereo not given)	.	.	122*	.	.	.	62*	74*

High-throughput results (PubChem)
